Data from ChEMBL document CHEMBL1124118, “Design, synthesis, and antineoplastic activity of 2'-deoxy-2'-methylidenecytidine” (J Med Chem, 1988).
In brackets after ≈: the same amount, converted by molar mass.

Columns and labels:
Assay type in all cases: functional, cell-based
[1] = test system: CCRF-CEM; assay: In vitro inhibitory effect on growth of human T-cell acute lymphoblastoid leukemic CCRFCEM cell lines.
How it was run: (§1)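 MTT growth-inhibition assay (Carmichael method). Tumor cells seeded at 1 × 10^4 per well and incubated with or without compound for 72 h. MTT then added and OD(550-660 nm) read. % inhibition = [1 − (OD sample / OD control)] × 100. IC50 (μg/mL) taken as the concentration giving 50% inhibition of cell growth.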

[2] = test system: K562; assay: In vitro inhibitory effect on growth of human chronic myelogenous leukemic K562 cell lines.; how it was run: as §1
[3] = test system: L1210; assay: In vitro inhibitory effect on growth of mouse leukemic L1210 cell lines.; how it was run: as §1
[4] = test system: MOLT-4; assay: In vitro inhibitory effect on growth of human T-cell acute lymphoblastic leukemic MOLT 4 cell lines.; how it was run: as §1
[5] = test system: SW480; assay: In vitro inhibitory effect on growth of human colon adenocarcinoma cell lines (SW480).; how it was run: as §1
[6] = test system: T-24; assay: In vitro inhibitory effect on growth of human bladder transitional-carcinoma cell lines (T24).; how it was run: as §1
[7] = test system: TE-2; assay: In vitro inhibitory effect on growth of human esophagus […] cell lines (TE2).; how it was run: as §1
[8] = test system: PC10; assay: In vitro inhibitory effect on growth of human lung squamous cell carcinom cell lines (PC10).; how it was run: as §1
[9] = test system: PC10; assay: In vitro inhibitory effect on growth of human lung squamous cell carcinoma cell lines (PC10).
How it was run: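 Cells seeded at 1 × 10^4/well and incubated with or without compound for 72 h. MTT was then added and OD(550-660 nm) was read. % inhibition = [1 − (OD of sample well / OD of control well)] × 100. IC50 (μg/mL) is the concentration giving 50% inhibition of cell growth.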

Row | Structure (SMILES) | IC50 [1] [µg/mL] | IC50 [2] [µg/mL] | IC50 [3] [µg/mL] | IC50 [4] [µg/mL] | IC50 [5] [µg/mL] | IC50 [6] [µg/mL] | IC50 [7] [µg/mL] | IC50 [8] [µg/mL] | IC50 [9] [µg/mL]
1 | C=C1C(n2ccc(N)nc2=O)O[C@H](CO)[C@@H]1O (some centres undefined) | 0.047 (≈ 0.196 µM) | 1.2 (≈ 5.02 µM) | 0.11 (≈ 0.46 µM) | 0.025 (≈ 0.105 µM) | 3.8 (≈ 15.9 µM) | 3.7 (≈ 15.5 µM) | 2.9 (≈ 12.1 µM) | 60.5 (≈ 253 µM) | –
2 | Nc1ccn([C@@H]2O[C@H](CO)[C@@H](O)[C@@H]2O)c(=O)n1 [CYTARABINE] | 0.065 (≈ 0.267 µM) | 3.2 (≈ 13.2 µM) | 0.097 (≈ 0.399 µM) | 0.056 (≈ 0.23 µM) | > 100 | > 100 | > 100 | – | > 100
3 | O=c1[nH]cc(F)c(=O)[nH]1 [FLUOROURACIL] | 40 (≈ 308 µM) | 38 (≈ 292 µM) | 0.32 (≈ 2.46 µM) | 3.8 (≈ 29.2 µM) | 3.3 (≈ 25.4 µM) | 6.1 (≈ 46.9 µM) | 3.9 (≈ 30 µM) | – | > 100
